According to the EternaBench riboswitch data:

System: MS2 coat protein
Assay: apparent Kd, MS2 coat protein; higher = weaker binding; RNA-MaP array; FMN 200 µM where present
In short: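 Stalled E. coli RNA polymerase transcribed each design on Illumina sequencing-chip clusters. The clusters were titrated with SNAP-549-labelled MS2 coat protein, starting at 0.7 or 1.5 nM and doubling up to 3 µM, first without ligand and then with constant ligand, in 100 mM Tris-HCl pH 7.5, 80 mM KCl, 4 mM MgCl2, BSA, DTT, yeast tRNA and Tween-20. Green signal was normalised to red-channel RNA signal and to the control-cluster median Fmax. The apparent Kd is the median of filtered binding-curve fits made for each cluster.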

[1] = designed as: OFF switch for flavin mononucleotide, no ligand
[2] = ligand present: flavin mononucleotide, designed as: OFF switch for flavin mononucleotide
[3] = designed as: ON switch for flavin mononucleotide, no ligand
[4] = ligand present: flavin mononucleotide, designed as: ON switch for flavin mononucleotide

| Sequence | apparent Kd [1] | apparent Kd [2] | apparent Kd [3] | apparent Kd [4] |
| --- | --- | --- | --- | --- |
| UCAUACAUGAGGAUCACCCAUGACAUGAGGAUCACCCAUGUGCAGGAUAUACGUGAUAUAAUAUAGUAGAAGGGCAGACUAUAU | 51.9 nM | 57.6 nM | – | – |
| UCAUACAUUCGAGGAUAUCGGUGAUAACUCAAACGAGAAGGCGAUUUAAAACAUAAUGCUGUAGACAUGAGGAUCACCCAUGUA | – | – | 476 nM | 182 nM |
| UCAUGAAGGACAGGAUAUGGACAUGAGGAUCACCCAUGUACAUGGGAUUAUAUACUGAAUUUAUACUAGAAGGGUUACAUAAAU | 44.7 nM | 30.2 nM | – | – |
| UCAUUGAUUGUGAGGAUAUCGAUGUGAUGGAUUGUCGAGAAGGCACAUGAGGAUCACCCAUGUGGGUGUGGGCU | 864 nM | 454 nM | – | – |
| UCAUUUCUGUUAGGAUAUUAAAACAUGACGAUACAUGAGGAUCACCCAUGUUAAGAAGGAACAAAUACAUAUAAUGCAAUGUUC | 12.5 nM | 10.7 nM | – | – |
| UCCAACCCUGUGAGGAUAUCGUCCAUUUUUUGUUCCGAGAAGGCACAUGAGGAUCACCCAUGUUUUUUAUUUUU | 28.1 nM | 93.7 nM | – | – |
| UCCACUGCUGAGAAGGGAUAGAUAUCGUUCUAGUCAGGAUAUCAAUACAGUGCAGCAUGAGGACAUGAGGAUCACCCAUGUAUU | – | – | 14.2 nM | 10.9 nM |
| UCCAUCGUAUGAGGAUAUGGAACUGAAACAGUUCCAGAAGGCAUGUCAAUAGACAUGAGGAUCACCCAUGUAUUAUCGAUGGAA | – | – | 429 nM | 42.9 nM |
| UCCCUGUGAGGAUAUCUCUUUGAGUGCGGCGAAUUCAGGUGGGAGAAGGCACAUGAGGAUCACCCAUGUAUUGC | 40.2 nM | 73 nM | – | – |
| UCCCUUAGUGUAAGGAUAUCGUUCCAUUGACGGAGCGAGAAGGUACAUGAGGAUCACCCAUGUGUCAAUGCCGG | 20 nM | 54.4 nM | – | – |
| UCCUACAUCGGAGGAUAUCAUGUGUAAACAUGAGGAUCACCCAUGUCGUACGAUAGUACGGAGAUUGAGAAGGCCGAUGUAGGU | – | – | 93.9 nM | 17.3 nM |
| UCCUACAUGGGAGGAUAUCCUCAUGAGACAUGAGGAUCACCCAUGUAUUAUAAGCCGAAAGGCAAGGAGAAGGCCCAUGUAGGU | – | – | 34.9 nM | 18 nM |
| UCCUCACAUGAGGAUCACCCAUGUCAGGAUAUCUGCGAGCAAUGGCCAAGGCCACUCAGGAGAAGGGACGUCAA | 16.3 nM | 22.3 nM | – | – |
| UCCUGAUUGAGAGGUAGGAGUGGUAGAAGGCGACCGGUGCCAGAUGACAUGAGGAUCACCCAUGUCGAGGAUAUACCACUGAAU | 7.38 nM | 12.4 nM | – | – |
| UCCUGAUUGAGAGUUAGGAGUGGUAGAAGGCGACCGGUGCCAGAUGACAUGAGGAUCACCCAUGUCGAGGAUAUACCACAGAAU | 8.04 nM | 15.4 nM | – | – |
| UCCUGGCGAGGAUAUACAAAGUUUUUUACGUUUUGUUACGAACAUGAGGAUCACCCAUGUAGAAGGUGCUGCUG | 62.2 nM | 58.1 nM | – | – |
| UCCUUAAACACAGGAUAUCCUGCCGUACAUGAGGAUCACCCAUGUCCGGUCGGAGAAGGGUGGCGAAGGUAUGUGCGAAUUAAG | – | – | 8.23 nM | 5.41 nM |
| UCCUUGUCCUGAGGAUAUCCGCGGUUCCCAAAAGGAGAAGGCAGGACAUGAGGAUCACCCAUGUACCCAGAAAACGUGCAGAGC | 9.39 nM | 33.8 nM | – | – |
| UCGACCAGCGCCAGUCAAACAUGAGGAUCACCCAUGUACUCCAGAAGGCCGCCCAAGAACGGAGUGGAGGAUAUGGAGGUUCUC | – | – | 43.2 nM | 36.7 nM |
| UCGACCGGCGCCGGUCGAACAUGAGGAUCACCCAUGUACUCCAGAAGGCCGCCCAAGAACGGAGUGGAGGAUAUGGAGGUUCUC | – | – | 77.1 nM | 22.3 nM |
| UCGCCAGGUACAGGAUAUGUGGAUCAGUCAAGUAAUUUGCUGAACAUGAGGAUCACCCAUGUAUCACAGAAGGGUGCCUCAAAA | – | – | 173 nM | 8.41 nM |
| UCGCUGCGAGGAUAUACAUGAGGAUCACCCAUGUACGGGUCCGGGUCUAAGUUGAUAAGUAGAAGGCGCAGUGA | 125 nM | 112 nM | – | – |
| UCGCUGCGAGGAUAUACAUGAGGAUCACCCAUGUACGGGUCCGGGUCUUCGUCUAUUGGUAGAAGGCGCAGUGA | 54.2 nM | 277 nM | – | – |
| UCGCUGUCAGGAUAUCUUAUAUAGAACAUGAGGAUCACCCAUGUUCAUGUAUUCUGUGAGAGAGAAGGGACUCCUU | 15 nM | 17.4 nM | – | – |
| UCGGCGCGAGGAUAUACGUUUGCUUUUUAGGAUCGUUGCGUACAUGAGGAUCACCCAUGUAGAAGGCGCGCCGC | 14.6 nM | 19.5 nM | – | – |
| UCGUGAAGGACAGGAUAUGGACAUGAGGAUCACCCAUGUACAUGGGAAUAUAUACUGCAUUUAUACUAGAAGGGUUACAUAAAU | 12.8 nM | 11.2 nM | – | – |
| UCGUGCCGGGUCACGAUUGACCCACAUGAGGAUCACCCAUGUAGAAGGACCAGCGUCGGCCCUUGGUAGGAUAUACAUGAGCUC | 94.8 nM | 114 nM | – | – |
| UCUACAUAAAUUCAUCAAUACAGAAAGGAUAUGAGAUACAUGAGGAUCACCCAUGUGCAUGGGAAUUAGAAGGUUCAAUUAGCU | 94.2 nM | 58.6 nM | – | – |

| Sequence | apparent Kd [1] | apparent Kd [2] | apparent Kd [3] | apparent Kd [4] |
| --- | --- | --- | --- | --- |
| UCUAUGUAGAUUCGUCAAUACAGUUAGGAUAUGAGAUACAUGAGGAUCACCCAUGUGCAUGUGGAUUAGAAGGAACAAUUAACU | 93.4 nM | 69.8 nM | – | – |
| UCUCGACAUGAGGAUCACCCAUGUCAGGAUAUUGUGUUUGAGGUUUUUUACCUUUUGACAAGAAGGGAUGUGUG | – | 30.4 nM | – | – |
| UCUCGUUUCGCAGGAUAUGCUGGUCGGUAAUAUACCGGCCACAUGAGGAUCACCCAUGUGCCACAGCAGAAGGGUGACACUAGA | – | – | 634 nM | 65.7 nM |
| UCUGCUCGAGGAUAUACAUGAGGAUCACCCAUGUAUCCCUGUAGCAUGGCCUCAGGAUGUAGAAGGCGACGCUA | 14.9 nM | 16.8 nM | – | – |
| UGAAAUCAUGUAGGAUAUGCAUGGCGAAGCUACGCAGAAGGACAUGAGGAUCACCCAUGUUAUAGCGUCCGAUAAAGGAUGCAA | 135 nM | 139 nM | – | – |
| UGAAAUCAUGUAGGAUAUGCAUGGCGAAGCUACGCAGAAGGACAUGAGGAUCACCCAUGUUAUAGCUACCAAGUUAGGUGGCAA | 155 nM | 138 nM | – | – |
| UGAACCCAUGUUAGGAUAUCAGGCCGAGGAAGUUCUGAGAAGGGACAUGAGGAUCACCCAUGUAUAAAAGAAAC | 70.6 nM | 41.8 nM | – | – |
| UGAACUUCAGAGAAGGUCGAACGGCAACGAUUCGAAGGAUAUCUGGAAACAUGAGGAUCACCCAUGUAACCGGGUGGAUGUCCU | 43.3 nM | 182 nM | – | – |
| UGAAUGUGAGGAUAUGGUGAGUAGUGCCUAAGCGCUGCUCACCAGAAGGCACAUGAGGAUCACCCAUGUACUUG | 61.7 nM | 192 nM | – | – |
| UGACACAUGAGGGUCUCCCUUGACAUGAGGAUCACCCAUGUGCAGGAUAUACGUGUGAUGGUAUAGUAGAAGGGCACUCUAUGU | 30.6 nM | 40.5 nM | – | – |
| UGACAUAUAUAGAAGGGUAGUAGGGUUUUACAUGAGGAUCACCCAUGUAUUAUAGGAUAUGUGUAAAGUUAUUAUUAAAGUAAA | 22.5 nM | 17.2 nM | – | – |
| UGACGGAGCAGAGGAUAUUACAUGAGGAUCACCCAUGUAUGAACCAAUAGCUGGAAACAGCAAUGUAAGAAGGCUGCUCCGACA | 11.6 nM | 147 nM | – | – |
| UGAGAUCGGGCAGGAUAUCGACAUGAGGAUCACCCAUGUGGGUUAUACUUCCCGCAUGGCUGUGGCGAGAAGGGCCCGGACCAU | 395 nM | 83.1 nM | – | – |
| UGAGCAUCAGGAUAUAUGUGGCGACCGUGAGGUCGAAGGUUACAUGAGGAUCACCCAUGUAGAAGGGAUGUUCU | 62.6 nM | 203 nM | – | – |
| UGAGCAUGAGGAUAUACAAGGCGUGCGUGAGCACGAGGUUUACAUGAGGAUCACCCAUGUAGAAGGCAUGUUCU | 19.1 nM | 39.8 nM | – | – |
| UGAGCAUGAGGAUAUACUUGGCGACCGUGAGGUCGAGGUUUACAUGAGGAUCACCCAUGUAGAAGGCAUGUUCU | 18.7 nM | 52.6 nM | – | – |
| UGAGCCUCGUGAGGAUAUACAUGAGGAUCACCCAUGUAAAUGAAAGAUACGUCGAAACGACGAAUGUAGAAGGCACGAGGCUCA | 18.4 nM | 61.3 nM | – | – |
| UGAGGACAUGAGGAUCACCCAUGUAAGGAUAUGCGGAGAGUUUGGAGAGGUUGAGGAGGCAGAAGGUACGGGAU | 155 nM | 79.1 nM | – | – |
| UGAUAGGACACAGGAUAUACGUCCUAGAGAUACUAGGAAAGUUUCCUCACAUGAGGAUCACCCAUGUAGAAGGGUGUCCUAUCU | 9.93 nM | 222 nM | – | – |
| UGAUAGGACAGAGGAUAUACGUGCUAGAGAUACUAGCAAAGUAUCUUGACAUGAGGAUCACCCAUGUAGAAGGCUGUCCUAUCU | 5.99 nM | 14.3 nM | – | – |
| UGAUCGAGAGAUCUUAGAUUCUGCAAGGAUAUGCAGGAGUUGCGCUUUACAUGAGGAUCACCCAUGUAGAAGGUGUAGAGUCUA | 6.62 nM | 8.08 nM | – | – |
| UGAUCGAGAGAUCUUAGAUUCUGGUAGGAUAUACAACAGUUGCGCUUUACAUGAGGAUCACCCAUGUAGAAGGACUAGAGUCUA | 7.55 nM | 8.78 nM | – | – |
| UGAUCGAGAGAUCUUAGAUUCUGGUAGGAUAUACAUUAUAGAAGAUAUACAUGAGGAUCACCCAUGUAGAAGGACUAGAGUCUA | 6.73 nM | 9.72 nM | – | – |
| UGAUUUCAUGUAGGAUAUGCUUGGCGAAGCUACGCAGAAGGACAUGAGGAUCACCCAUGUUUUAGCGUCUGAGUAUAGAUUCUA | 30.6 nM | 187 nM | – | – |
| UGAUUUUCUUCUAACUAUCACCACAUGAGGAUCACCCAUGUCAAGGAUAUAGAGCGCGCUGGGUUCUAGAAGGUGGCGUGCCAA | 7.52 nM | 6.47 nM | – | – |
| UGCAGCGUGCACAUGAGGAUCACCCAUGUGCCAGUGGACGCACAGGAUAUGCAAUCGUACGGCUAGCAGAAGGGUGGGUCUCAC | – | – | 7.37 nM | 7 nM |
| UGCAUGGUAGGAUAUACGGAACAUUAGGGUUUGUUAUGUAGACAUGAGGAUCACCCAUGUAGAAGGGCCGUGCU | 37.9 nM | 60.8 nM | – | – |
